# According to paper PMC3983359 (Journal of Medicinal Chemistry, 2014):
# Entries after “also recorded” stand apart in the source; their conditions may differ. Where a name gives a salt, the structure may show the parent alone. Peptide text beside a SMILES is read from it. * marks the point of attachment. βNA = c1ccc2cc(N*)ccc2c1
# Tests used:
# B. subtilis 168 = assay: Membrane damage assessment; type: cell-based, Bacillus subtilis; settings: 15 min incubation, up to 10-fold MIC, Syto9/propidium iodide
# Procedure, shortened: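 B. subtilis membrane integrity assessed by fluorescence microscopy with Syto9, which stains all cells, and propidium iodide, which enters only compromised cells. […] Stained cells were counted.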
# B. subtilis = assay: MIC determination, broth dilution, B. subtilis; type: cell-based, Bacillus subtilis; settings: for MIC: Bacillus subtilis
# Procedure, shortened: (§1)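 Bacterial MIC followed NCCLS M07 broth microdilution. Test compound in DMSO (1 μL) added to 50 μL cation-adjusted Mueller Hinton II broth, then ~1 × 10^3 cfu from overnight liquid culture. Incubated at 30–37 °C for 16–20 h. MIC taken as the first well without visible growth. For imaging, 0.7% w/v resazurin (10 μL) added, then 4 h at 37 °C.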
# Sfp-PPTase = biological target: T1, Sfp-PPTase (Bacillus subtilis, UniProt P39135); assay: Rescue-by-dilution reversibility experiment; type: biochemical; settings: 100-fold dilution from conditions producing 90% inhibition
# T1 sequence (P39135 1-224): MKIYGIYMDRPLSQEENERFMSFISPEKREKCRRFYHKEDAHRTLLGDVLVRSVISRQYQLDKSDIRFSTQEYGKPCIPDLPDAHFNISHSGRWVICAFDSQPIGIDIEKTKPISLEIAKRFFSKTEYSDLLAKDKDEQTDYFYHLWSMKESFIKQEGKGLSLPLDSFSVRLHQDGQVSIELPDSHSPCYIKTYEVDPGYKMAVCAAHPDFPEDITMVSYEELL
# B. subtilis Sfp-PPTase = biological target: T2, B. subtilis Sfp-PPTase (Bacillus subtilis, UniProt P39135); assay: Sfp-PPTase qHTS assay; type: biochemical; settings: for IC50 ± SD: triplicate; for Sfp-PPTase inhibitory activity in words: SAR discussion
# T2 sequence (P39135 1-224): T1 sequence (P39135 1-224)
# B. subtilis (HM489) = assay: B. subtilis HM489 antibacterial assay; type: cell-based, Bacillus subtilis; settings: cellular ATP content, Bac-Titer Glo
# HepG2 cells = assay: HepG2 cytotoxicity counterscreen; type: cell-based, human; settings: cellular ATP content, CellTiter-Glo, 48 hr
# E. coli = assay: MIC determination, broth dilution, E. coli; type: cell-based, Escherichia coli; settings: E. coli K12 and BW25113
# Procedure, shortened: as §1
# E. coli JW0451 (ΔacrB) = assay: Broth dilution with efflux-defective E. coli mutant; type: cell-based, Escherichia coli
# Procedure, shortened: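 Broth microdilution: test compound in DMSO (1 μL) added to 50 μL cation-adjusted Mueller Hinton II broth, then ~1 × 10^3 cfu inoculum from overnight culture. Incubated at 30–37 °C for 16–20 h. MIC scored visually as the first well without growth. Efflux-defective ΔacrB strain JW0451 tested alongside wild-type BW25113.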
# E. coli BW25113 = assay: Checkerboard synergy experiment with PAβN; type: cell-based, Escherichia coli; settings: top concentrations tested
# Procedure, shortened: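 Checkerboard broth dilution in E. coli BW25113 combining test compound with PAβN over concentration grids. Resazurin added (10 μL, 0.7% w/v) and incubated a further 4 h at 37 °C; purple wells scored as no metabolically active bacteria. At each test-compound concentration, the lowest PAβN concentration halting growth was recorded. FIC index was estimated as combined potency relative to the single components.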
# [1] = tested on: S. aureus BK2395 (PFGE USA500); assay: Mouse model of S. aureus septicemia; type: in vivo; settings: 55 30 mpk, vancomycin 50 mpk; 4, 24, 48 hours post infection
# CYP2D6 = CYP2D6 (Homo sapiens, UniProt P10635); assay: CYP2D6 inhibition; type: in vitro ADME; settings: 2D6, 3 μM, substrate dextromethorphan
# [2] = Compound stability in aqueous media and buffers; type: physicochemical; settings: pH range 2–9, PBS and HEPES
# [3] = tested on: S. aureus and B. subtilis; assay: Minimum bactericidal concentration determination; type: cell-based
# P. aeruginosa = assay: MIC determination, broth dilution, P. aeruginosa; type: cell-based, Pseudomonas aeruginosa; settings: ATCC9028
# Procedure, shortened: as §1
# human PPTase = biological target: T3, human PPTase (Homo sapiens, UniProt Q9NRN7); assay: Gel-based PPTase assay with the human enzyme; type: biochemical; settings: concentrations up to 125 μM
# T3 sequence (Q9NRN7 1-309): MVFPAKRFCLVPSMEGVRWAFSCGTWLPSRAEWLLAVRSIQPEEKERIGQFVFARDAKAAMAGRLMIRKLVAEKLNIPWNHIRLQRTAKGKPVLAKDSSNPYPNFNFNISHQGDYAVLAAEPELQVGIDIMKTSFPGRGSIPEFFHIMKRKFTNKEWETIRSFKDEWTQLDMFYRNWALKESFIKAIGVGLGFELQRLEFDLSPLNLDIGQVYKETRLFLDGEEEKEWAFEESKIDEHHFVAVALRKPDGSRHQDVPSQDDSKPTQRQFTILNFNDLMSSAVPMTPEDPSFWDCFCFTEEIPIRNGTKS
# Candida albicans = assay: MIC determination, broth dilution, fungi; type: cell-based; settings: C. albicans ATCC90028 and ATCC96901
# Procedure, shortened: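 Fungal MIC followed NCCLS M27 broth microdilution against fluconazole-sensitive and fluconazole-resistant C. albicans strains. Inoculum was made by suspending 2-day-old colonies in RPMI 1640, ~1 × 10^3 cfu per well, with test compound in DMSO. Incubated at 30–37 °C for 48 h. MIC read visually as the first well without growth.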
# clinical strains of MRSA = assay: MIC against clinical strains of S. aureus; type: cell-based, Staphylococcus aureus; settings: all strains tested
# [4] = Mouse liver microsome stability; type: in vitro ADME
# [5] = In vivo PK in male CD1 mice; parameters: species or system mouse
# [6] = PAMPA passive permeability; type: in vitro ADME
# Sequence of CYP2D6 (P10635 whole entry): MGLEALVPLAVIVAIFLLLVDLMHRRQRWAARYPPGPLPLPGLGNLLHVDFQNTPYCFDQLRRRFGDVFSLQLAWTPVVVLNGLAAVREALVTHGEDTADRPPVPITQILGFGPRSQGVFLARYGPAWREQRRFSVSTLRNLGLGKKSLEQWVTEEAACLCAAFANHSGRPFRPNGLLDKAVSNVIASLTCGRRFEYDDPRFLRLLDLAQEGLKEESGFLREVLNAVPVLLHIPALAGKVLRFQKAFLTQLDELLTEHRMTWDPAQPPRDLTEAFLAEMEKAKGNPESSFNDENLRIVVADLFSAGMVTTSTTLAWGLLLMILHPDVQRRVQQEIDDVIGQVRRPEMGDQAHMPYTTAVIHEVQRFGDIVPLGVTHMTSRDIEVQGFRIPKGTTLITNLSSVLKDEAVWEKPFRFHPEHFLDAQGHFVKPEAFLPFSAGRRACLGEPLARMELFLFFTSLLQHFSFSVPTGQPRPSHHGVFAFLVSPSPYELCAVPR
smiles,measurement,setting,value
"CCCCCCCCCCCCCCCC[N+](C)(C)C [CTAB, cetyltrimethylammonium bromide]",bacterial cell membrane integrity,B. subtilis 168,rapid compromise of bacterial cell integrity
same,MIC,B. subtilis,~2 µg/mL
O=C(N[C@H](CO)[C@H](O)c1ccc([N+](=O)[O-])cc1)C(Cl)Cl [Chloramphenicol],bacterial cell membrane integrity,B. subtilis 168,continued cellular viability
same,MIC,B. subtilis,~2 µg/mL
"Cc1ccnc(NC(=S)N2CCN(c3cccc(C(F)(F)F)c3)CC2)c1 [Compound 1, N-(4-Methylpyridin-2-yl)-4-(3-(trifluoromethyl)phenyl)piperazine-1-carbothioamide Trifluoroacetate]",reversibility of inhibition of Sfp,Sfp-PPTase,completely reversible inhibition
FC(F)(F)c1cccc(N2CCN(C(=S)Nc3cc(C(F)(F)F)ccn3)CC2)c1 [Compound 4],IC50 ± SD,"B. subtilis Sfp-PPTase; Table 1, HTS assay",inactive
Cc1cccc(NC(=S)N2CCN(c3cccc(C(F)(F)F)c3)CC2)c1 [Compound 5],IC50 ± SD,"B. subtilis Sfp-PPTase; Table 1, HTS assay",inactive
FC(F)(F)c1cccc(N2CCN(C(=S)Nc3ccncc3)CC2)c1 [Compound 6],IC50 ± SD,"B. subtilis Sfp-PPTase; Table 1, HTS assay",inactive
"Cc1ccnc(NC(=O)N2CCN(c3cccc(C(F)(F)F)c3)CC2)c1 [Compound 12, N-(4-Methylpyridin-2-yl)-4-(3-(trifluoromethyl)phenyl)piperazine-1-carboxamide Trifluoroacetate]",IC50 ± SD,"B. subtilis Sfp-PPTase; Table 1, HTS assay",inactive
same,Sfp-PPTase IC50,"B. subtilis Sfp-PPTase; Table 4, HTS assay",inactive
same,B. subtilis (HM489) IC50,B. subtilis (HM489),inactive
Cc1ccnc(NC(=N)N2CCN(c3cccc(C(F)(F)F)c3)CC2)c1 [Compound 13],IC50 ± SD,"B. subtilis Sfp-PPTase; Table 1, HTS assay",inactive
Cc1cc(C)nc(N/C(=N/C#N)N2CCN(c3cccc(C(F)(F)F)c3)CC2)c1 [Compound 14],Sfp-PPTase inhibitory activity in words,B. subtilis Sfp-PPTase,complete loss of activity
same,IC50 ± SD,"B. subtilis Sfp-PPTase; Table 1, HTS assay",inactive
Cc1cc(C)nc(NC(=C(C#N)C#N)N2CCN(c3cccc(C(F)(F)F)c3)CC2)c1 [Compound 15],Sfp-PPTase inhibitory activity in words,B. subtilis Sfp-PPTase,complete loss of activity
same,IC50 ± SD,"B. subtilis Sfp-PPTase; Table 1, HTS assay",inactive
Cc1cc(C)nc(Nc2nnc(N3CCN(c4cccc(C(F)(F)F)c4)CC3)s2)c1 [Compound 16],IC50 ± SD,"B. subtilis Sfp-PPTase; Table 1, HTS assay",inactive
Cc1ccnc(N(C)C(=S)N2CCN(c3cccc(C(F)(F)F)c3)CC2)c1 [Compound 19],IC50 ± SD,"B. subtilis Sfp-PPTase; Table 1, HTS assay",inactive
Cc1ccnc(NC(=S)NC2CCN(c3cccc(C(F)(F)F)c3)CC2)c1 [Compound 20],IC50 ± SD,"B. subtilis Sfp-PPTase; Table 1, HTS assay",inactive
"Cc1ccnc(NC(=S)N2CCN(c3ccccc3C(F)(F)F)CC2)c1 [Compound 22, N-(4-Methylpyridin-2-yl)-4-(2-(trifluoromethyl)phenyl)piperazine-1-carbothioamide Trifluoroacetate]","cytotoxicity (HepG2), IC50",HepG2 cells,inactive
"Cc1cc(C)nc(NC(=S)N2CCN(c3ccc(Cl)cc3C(F)(F)F)CC2)c1 [Compound 41, 4-(4-Chloro-2-(trifluoromethyl)phenyl)-N-(4,6-dimethylpyridin-2-yl)piperazine-1-carbothioamide Trifluoroacetate]","cytotoxicity (HepG2), IC50",HepG2 cells,inactive
"COc1ccnc(NC(=S)N2CCN(c3ncc(C(F)(F)F)cc3Cl)CC2)c1 [Compound 55, 4-(3-Chloro-5-(trifluoromethyl)pyridin-2-yl)-N-(4-methoxypyridin-2-yl)piperazine-1-carbothioamide Trifluoroacetate]",growth inhibition of E. coli,E. coli,No growth inhibition
same,lowest concentration to which the ΔacrB strain is susceptible,"E. coli JW0451 (ΔacrB); E. coli JW0451, lesion in acrB locus",12.5 µg/mL
same,lowest concentration inhibiting bacterial growth (Figure 4B),E. coli JW0451 (ΔacrB); legend: disruption of tolC,12 µM
same,antibacterial activity of the single compound against BW25113,E. coli BW25113,neither compound alone was found to possess antibacterial activity
same,survival in mouse sepsis model,[1],did not increase survival
same,CYP inh (3 μM) (%),CYP2D6,25 (2D6) %
same,"degradation in aqueous media, buffers and mouse plasma",[2],no signs of degradation
same,type of antibacterial activity,[3],bactericidal activity
same,growth inhibition of P. aeruginosa,P. aeruginosa,No growth inhibition
same,inhibition of the human PPTase,human PPTase,no inhibition; also recorded: null activity
same,bacterial cell membrane integrity,B. subtilis 168,continued cellular viability
same,growth inhibition of fungal organisms,Candida albicans,No growth inhibition
same,spread of potencies over the panel of clinical isolates,clinical strains of MRSA,≤ 3 fold
same,concentration inhibiting the growth of B. subtilis,"B. subtilis; broth dilution, resazurin",1.7 µg/mL
same,"cytotoxicity (HepG2), IC50",HepG2 cells,inactive
same,microsomal stability without NADPH,"[4]; absence of NADPH cofactor, 1 h",completely stable
same,half-life,"[4]; mouse, liver microsomes, microsomal stability (T1/2, min), mouse liver microsomes, with NADPH",49.5 min
same,adverse clinical observations,"[5]; iv 3 and ip 30 mg/kg, 24 h period",did not result in any adverse clinical observations
same,time for which exposure exceeds the in vitro antibacterial MIC value,[5]; total drug concentration,over 8 h
same,PAMPA,[6],1122 × 10^–6 cm/s
Cc1ccnc(NC(=S)NCCN(C)c2cccc(C(F)(F)F)c2)c1 [Compound 57],Sfp-PPTase inhibitory activity in words,B. subtilis Sfp-PPTase,lost all activity
same,IC50 ± SD,"B. subtilis Sfp-PPTase; Table 3, HTS assay",inactive
Cc1ccnc(NC(=S)NCCNc2cccc(C(F)(F)F)c2)c1 [Compound 58],Sfp-PPTase inhibitory activity in words,B. subtilis Sfp-PPTase,lost all activity
same,IC50 ± SD,"B. subtilis Sfp-PPTase; Table 3, HTS assay",inactive
Cc1ccnc(NC(=S)NC2CN(c3cccc(C(F)(F)F)c3)C2)c1 [Compound 59],Sfp-PPTase inhibitory activity in words,B. subtilis Sfp-PPTase,all activity is lost
same,IC50 ± SD,"B. subtilis Sfp-PPTase; Table 3, HTS assay",inactive
"Cc1ccnc(NC(=S)N2CCC(Nc3cccc(C(F)(F)F)c3)CC2)c1 [Compound 63, N-(4-Methylpyridin-2-yl)-4-((3-(trifluoromethyl)phenyl)amino)piperidine-1-carbothioamide Trifluoroacetate]","cytotoxicity (HepG2), IC50",HepG2 cells,inactive
"Nc1ncnc2c1ncn2[C@@H]1O[C@H](COP(=O)(O)O)[C@@H](OP(=O)(O)O)[C@H]1O [PAP, 3′-phosphoadenosine 5′-monophosphate, reference compound]",reversibility of inhibition of Sfp,Sfp-PPTase,reversible
same,inhibition of the human PPTase,human PPTase,observed inhibition
"NC(N)=NCCC[C@H](NC(=O)[C@@H](N)Cc1ccccc1)C(=O)Nc1ccc2ccccc2c1 [PAβN, phenylarginine-β-naphthamide, reference compound] (H-Phe-Arg-βNA)",antibacterial activity of the single compound against BW25113,E. coli BW25113,neither compound alone was found to possess antibacterial activity
"C/N=c1\nc(-c2ccccc2)n(-c2ccccc2)s1 [SCH-202676, reference compound]",reversibility of inhibition of Sfp,Sfp-PPTase,irreversible inhibitor
same,inhibition of the human PPTase,human PPTase,observed inhibition
"CN[C@H](CC(C)C)C(=O)N[C@H]1C(=O)N[C@@H](CC(N)=O)C(=O)N[C@H]2C(=O)N[C@H]3C(=O)N[C@H](C(=O)N[C@H](C(=O)O)c4cc(O)cc(O)c4-c4cc3ccc4O)[C@H](O)c3ccc(c(Cl)c3)Oc3cc2cc(c3O[C@@H]2O[C@H](CO)[C@@H](O)[C@H](O)[C@H]2O[C@H]2C[C@](C)(N)[C@H](O)[C@H](C)O2)Oc2ccc(cc2Cl)[C@H]1O [vancomycin, reference compound]",survival in mouse sepsis model,[1],completely protected animals from morbidity
